Assays:
[1] = Pharmacokinetics of sonidegib in plasma; format: in vivo, human; conditions: for Exposure accumulation as the AUC ratio / AUC accumulation: cycle 1 day 15; for AUC(0-t) / Tmax / Cmax: human, plasma, oral; for Tmax: T max; for Cmax: C max
advanced solid tumors = assay: Tumor response by RECIST version 1.0; format: in vivo, human
In short: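 Daily oral test compound was given in 28-day cycles to adults with advanced solid tumors who had measurable or evaluable disease. Investigators judged tumor response from CT or MRI scans according to RECIST version 1.0.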

With `Cc1c(C(=O)Nc2ccc(N3C[C@@H](C)O[C@@H](C)C3)nc2)cccc1-c1ccc(OC(F)(F)F)cc1` [Sonidegib] the Steady state ([1]; both groups) was “not achieved within cycle 1”, the “Plasma concentration at 168 h after a single dose” value ([1]; both groups at every dose) was “detected” and the “Exposure accumulation as the AUC ratio” value ([1]; group 1, 400 mg) was 4.9 fold. The “Accumulation in trough levels” value ([1]; group 1, 400 mg, cycle 2 day 1 vs 24-h post-dose concentration in run-in) was 12.4 fold, the “Accumulation in trough levels” value ([1]; group 1, 400 mg, cycle 2 day 22 vs 24-h post-dose concentration in run-in) was 19.6 fold and the “Exposure accumulation as the AUC ratio” value ([1]; group 1, 600 mg) was 4.6 fold. The “Accumulation in trough levels” value ([1]; group 1, 600 mg, cycle 2 day 1 vs 24-h post-dose concentration in run-in) was 14.3 fold, the “Accumulation in trough levels” value ([1]; group 1, 600 mg, cycle 2 day 22 vs 24-h post-dose concentration in run-in) was 19.9 fold and the AUC accumulation ([1]; group 2, 400 mg) was “approximately 4.3 fold”. For the same compound, the Trough accumulation ([1]; group 2, 400 mg, cycle 2 day 1) was 13.9 fold, the Trough accumulation ([1]; group 2, 400 mg, cycle 2 day 22) was 16.3 fold and the AUC accumulation ([1]; group 2, 600 mg) was ~4.2 fold. It also gave a Trough accumulation ([1]; group 2, 600 mg, cycle 2 day 1) of 12.3 fold, a Trough accumulation ([1]; group 2, 600 mg, cycle 2 day 22) of 13.8 fold and an AUC accumulation ([1]; group 2, 800 mg) of ~6.0 fold. It also gave an AUC(0-t) ([1]; 400 mg q.d., AUClast, cycle 1, day 15 (last sampling 24 h), group 2, 400 mg q.d., n = 9, geometric mean (% CV)) of 12300 ng·h/mL, an AUC(0-t) ([1]; 400 mg, AUC0–24, pharmacokinetic run-in (single dose), group 1, 400 mg, n = 12, geometric mean (% CV)) of 2010 ng·h/mL and an AUC(0-t) ([1]; 400 mg, AUC0–24, pharmacokinetic run-in (single dose), group 2, 400 mg, n = 12, geometric mean (% CV)) of 2890 ng·h/mL. The Tmax ([1]; 400 mg, cycle 1, day 15, group 1, 400 mg q.d., n = 12, median) was 2 h, the Tmax ([1]; 400 mg, pharmacokinetic run-in (single dose), group 1, 400 mg, n = 12, median) was 3 h and the Tmax ([1]; 400 mg, pharmacokinetic run-in (single dose), group 2, 400 mg, n = 12, median) was 3 h. The AUC(0-t) ([1]; 600 mg, AUC0–24, pharmacokinetic run-in (single dose), group 1, 600 mg, n = 9, geometric mean (% CV)) was 3330 ng·h/mL, the AUC(0-t) ([1]; 600 mg, AUC0–24, pharmacokinetic run-in (single dose), group 2, 600 mg, n = 8, geometric mean (% CV)) was 3420 ng·h/mL and the Cmax ([1]; 600 mg, cycle 1, day 15, group 1, 600 mg q.d., n = 8, geometric mean (% CV)) was 1010 ng/mL. The Tmax ([1]; 600 mg, cycle 1, day 15, group 1, 600 mg q.d., n = 8, median) was 2 h, the Tmax ([1]; 600 mg, cycle 1, day 15, group 2, 600 mg q.d., n = 5, median) was 4 h and the Tmax ([1]; 600 mg, pharmacokinetic run-in (single dose), group 1, 600 mg, n = 9, median) was 2 h. It also gave a Tmax ([1]; 600 mg, pharmacokinetic run-in (single dose), group 2, 600 mg, n = 8, median) of 3 h, an AUC(0-t) ([1]; 800 mg, AUC0–24, pharmacokinetic run-in (single dose), group 2, 800 mg, n = 4, geometric mean (% CV)) of 3650 ng·h/mL and a Cmax ([1]; 800 mg, cycle 1, day 15, group 2, 800 mg q.d., n = 2, geometric mean (% CV)) of 1230 ng/mL. The Tmax ([1]; 800 mg, pharmacokinetic run-in (single dose), group 2, 800 mg, n = 4, median) was 2 h, the Tmax ([1]; after a single dose in run-in period and repeated dosing in cycle 1 day 15, both groups) was 2 to 4 h and the “Stable disease (SD), number of patients” value (advanced solid tumors; group 1, 400 mg) was 4 patients. The “Stable disease (SD), number of patients” value (advanced solid tumors; group 1, 600 mg) was 1 patients, the “Progressive disease, patients” value (advanced solid tumors; group 1, 15 patients) was 71% and the “Stable disease (SD), patients” value (advanced solid tumors; group 1, five patients) was 24%. For the same compound, the “Complete response or partial response” value (advanced solid tumors; group 1 and group 2) was “Neither complete response nor partial response was observed”, the “Stable disease (SD), number of patients” value (advanced solid tumors; group 2, 600 mg) was “three” and the “Best overall response SD, patients” value (advanced solid tumors; group 2, 10 patients) was 42%. The “Progressive disease, patients” value (advanced solid tumors; group 2, nine patients) was 38%.

From publication PMC5084670 (Cancer Science, 2016)
